From PubChem BioAssay
Rows were chosen to be rich in hits. Some 3.8% of all compounds tested hit in one or more screens of this group.
NPY Y1 blocker: NPY-Y1 receptor antagonists, primary screen, cell-based | Neuropeptide Y receptor type 1 (Homo sapiens), P25929 | AID 1040, 2008 | HEK293-CNG Y1 cells, membrane potential fluorescence; NPY at EC95, then isoproterenol | 200,000 tested, 1% active | inhibition, % at 3.6 µM;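 active = inhibition above the campaign mean inhibition of all tested compounds plus 3 SD, cut at about 20% in these data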;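 note: 0% = DMSO wells given NPY plus isoproterenol and 100% = isoproterenol alone without NPY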
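material = HEK293 cells with Y1 receptor plus CNG channel | also added = NPY 25 nM then isoproterenol 1 µM plus Ro 20-1724 25 µM | schedule = dye 3 h, compound 60 min room temperature, stimulation 45 min | measured by = membrane potential fluorescence | benchmarks = high control isoproterenol alone, low control NPY with isoproterenol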
NPY Y2 blocker: NPY-Y2 receptor antagonists, primary screen, cell-based; Neuropeptide Y receptor type 2 (Homo sapiens), P49146; NPY-Y2 expressing cells, antagonist mode; inhibition, % at 2.7 µM; 140,000 tested, 0.99% active; in the data active = inhibition above about 17%;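 note: 0% = vehicle with agonist challenge and 100% = reference antagonist with challenge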
Target sequence (P49146 whole entry, looked up): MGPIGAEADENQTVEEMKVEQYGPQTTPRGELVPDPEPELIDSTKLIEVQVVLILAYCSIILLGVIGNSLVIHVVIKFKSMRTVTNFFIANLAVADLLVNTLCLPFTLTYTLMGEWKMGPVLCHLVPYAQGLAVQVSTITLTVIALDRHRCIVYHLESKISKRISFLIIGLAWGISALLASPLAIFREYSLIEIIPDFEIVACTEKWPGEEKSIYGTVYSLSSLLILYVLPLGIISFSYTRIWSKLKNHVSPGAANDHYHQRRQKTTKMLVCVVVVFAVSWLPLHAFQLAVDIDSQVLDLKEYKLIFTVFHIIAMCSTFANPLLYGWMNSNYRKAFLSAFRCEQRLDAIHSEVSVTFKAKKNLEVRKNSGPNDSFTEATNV
INS promoter inh: inhibitors of insulin promoter-driven GFP, primary screen, imaging, TRM-6 cells, eGFP reporter, cell count | reporter expression induced with tamoxifen | inhibition, % at 2 µM | 130,000 tested, 0.9% active | AID 1273, 2008;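 active = inhibition above the mean plus 3 SD, with well images judged a real hit on visual review, cut at about 60% in these data, passing the limit was not always enough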
NPY-Y2 PAM-ag: NPY-Y2 potentiators or agonists, primary screen, cell-based | AID 1359, 2008 | activation, % at 3.6 µM | Neuropeptide Y receptor type 2 (Homo sapiens), P49146 | cells expressing NPY-Y2, potentiator/agonist read-out | 220,000 tested, 0.45% active; in the data active = activation above about 27%;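 note: cells stimulated with NPY near EC25 plus isoproterenol at EC100; 0% = vehicle plus submaximal agonist and 100% = vehicle plus saturating agonist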
RAM inhibit: inhibitors of the yeast RAM network, primary screen, dse1pr::URA3 reporter, 5-FOA selection; S. cerevisiae dse1pr::URA3 reporter, 5-FOA growth OD615, 2 d; analog-sensitive cbk1-as2 kinase mutant strain; inhibition, % at 50 µM; 190,000 tested, 1.8% active;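 active = inhibition above a set limit, 3 SD over mean compound inhibition, cut at about 8.4% in these data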;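 note: 0% = DMSO-only wells with no growth and 100% = 10 µM 1-NA-PP1 full growth; inhibition rescues growth on 5-FOA so higher OD means more RAM inhibition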
NPY1 pot ag: NPY-Y1 receptor potentiators or agonists, primary screen, cell-based; Neuropeptide Y receptor type 1 (Homo sapiens), P25929; NPY-Y1 expressing cells, potentiator/agonist activation; activation, % at 3.6 µM; 220,000 tested, 0.37% active; AID 1304, 2008; in the data active = activation above about 33%, passing the limit was not always enough;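 note: cells stimulated with NPY at EC10 then isoproterenol at EC100; 0% = low agonist plus stimulus and 100% = saturating agonist plus stimulus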
Numbers without * were called inactive; x = no result given.

SMILES	NPY Y1 blocker	NPY Y2 blocker	INS promoter inh	NPY-Y2 PAM-ag	RAM inhibit	NPY1 pot ag
O=C(NCc1cccs1)C1CC(=O)N(c2ccc(F)cc2)C1 (centres undefined)	1	-5	x	15	1	14
Cc1c(O)c(CN2CCCCC2)cc2c1oc(=O)c1ccccc12	8	4	-10	-3	1	8
Cc1ccc(-c2noc(CN(C(=O)CCCCCN3C(=O)c4ccccc4C3=O)C(C)C)n2)cc1	3	7	-10	-7	9.8*	-30
COC(=O)c1cnn(-c2ccccc2)c1-n1cccc1C=O	-3	x	x	-18	1	0
CCCCCCCCCCn1c2c(c(=N)c3c1CCC3)CCC2	92*	51*	-86	-77	-2	-88
Cc1nsc2c1ccc1ccccc12	3	x	x	-11	1	-2
CCOC(=O)c1c(C)oc2ccc(O)c(CN3CCCCC3)c12	27*	22*	-5	-10	0	-32
CCCSc1nc2c3c(sc2c(=O)[nH]1)CC(C)(CC)OC3 (centres undefined)	2	x	x	-16	8.8*	3
Cc1[nH]c2ccccc2c1/C=N/NC(=O)c1cccc([N+](=O)[O-])c1	5	x	-46	-4	2	2
CSc1nc2ccccc2n1CC(=O)Nc1cc(C(F)(F)F)ccc1N1CCOCC1	24*	23*	-51	0	2	-3
COc1cc(C(=O)Nc2cccc(-c3nc4cc(C)ccc4o3)c2)cc(OC)c1OC	1	1	71*	6	8.7*	-20
COc1cccc(C(CC(=O)Nc2cccc3ccccc23)NC(=O)c2ccccc2)c1 (centres undefined)	13	11	-24	-15	10*	-2
N[C@@H](Cc1ccc(O)cc1)c1nnc([C@H](CCC(=O)O)NC(=O)C2CCNCC2)o1	3	x	x	-17	0	1
CCOC(=O)c1c(NS(=O)(=O)c2ccc(Br)cc2)sc2c1CCC2	-1	-1	58	5	9.8*	-3
N#Cc1nc(COc2ccc(Br)cc2)oc1N1CCN(Cc2ccccc2)CC1	35*	32*	-10	-11	1	-12
CCOc1ccc(/C=C/C(=O)c2ccc(-c3ccccc3)cc2)cc1	3	4	x	-3	8.9*	18
CCOC(=O)N1CCN(C(=O)Nc2ccc(Cl)cc2Cl)CC1	1	2	-29	-6	-1	-20
NC(N)=NC1=NC(=O)/C(=C/c2ccccc2-n2cccn2)S1	2	x	-23	-7	1	-16
CCOC(=O)C1=NN(c2ccccc2C)C2=NC(C)=C(C(=O)OC)C(c3cccs3)N12 (centres undefined)	8	8	-10	-4	2	-26
CCN(CC)c1ccc(C2=NNC(=O)CC2C)cc1[N+](=O)[O-] (centres undefined)	64*	71*	-4	-45	4	-85
COc1cc(/C=N/NC(=O)CSc2n[nH]c(=O)[nH]c2=O)cc(OC)c1O	9	x	42	4	0	-3
CC(C)NC(=O)c1ccccc1NC(=O)C1COc2ccccc2O1 (centres undefined)	6	-1	-275	5	3	-22
NS(=O)(=O)c1ccc(NC(=O)N2c3ccccc3Sc3ccccc32)cc1	-3	-1	x	12	9.4*	26
CCc1nnc(NC(=O)CSc2nnc(Cc3ccccc3)n2-c2ccccc2)s1	9	4	82*	-6	2	13
CCN1CCN(c2oc(COc3ccc(-c4ccccc4)cc3)nc2C#N)CC1	9	10	-17	-33	0	-23
SMILES	NPY Y1 blocker	NPY Y2 blocker	INS promoter inh	NPY-Y2 PAM-ag	RAM inhibit	NPY1 pot ag
COc1ccc(-c2nc3nc(C)c(Cc4ccccc4)c(=O)n3[nH]2)cc1	6	3	x	-6	2	17
Cc1onc(-c2ccccc2)c1C(=O)OCC(=O)NCc1ccc(F)cc1	-2	x	x	6	8.5*	-28
COc1ccc(CCn2c(-c3ccc(C(C)(C)C)cc3)n[nH]c2=S)cc1OC	-1	x	32	3	8.7*	-21
CCOC(=O)N1CCN(c2cc(NCCC(=O)O)c3c4c(onc24)-c2ccccc2C3=O)CC1	-6	-2	x	6	9.4*	11
Cc1ccc2cc(C#N)c(SCC(=O)N3CCCc4ccccc43)nc2c1C	1	6	-30	2	9.2*	3
CCOC(=O)c1cc(NC(=O)c2ccc(OC)cc2)c(=O)oc1-c1ccccc1	14	1	21	-5	11*	1
CCn1c(=O)c2cc(C(=O)NCc3cccs3)sc2c2ccccc21	-5	x	x	4	9.9*	9
CC1CCc2nc(NC(=O)CN3CCN(Cc4ccc5c(c4)OCO5)CC3)sc2C1 (centres undefined)	11	6	51	-23	1	-10
Nc1c(S(=O)(=O)c2cccs2)c2nc3ccccc3nc2n1CCc1ccccc1	-5	2	-2	11	4	16
Cc1ccc(C2C(=O)N(C3CCC(C)CC3)CC(=O)N2C2CCCC2)cc1 (centres undefined)	0	8	68*	5	1	-15
Cc1c(C(=O)Nc2nc3ccccc3[nH]2)oc2ccccc12	3	5	-13	0	2	-1
Nc1nc(Cl)nc2c1ncn2[C@@H]1O[C@H](CO)[C@@H](O)[C@H]1O	85*	102*	38	-22	3	-78
Cn1c(C(C#N)/C(=N\S(=O)(=O)c2cccs2)c2ccccc2)nc2ccccc21 (centres undefined)	-1	4	55	1	9.6*	13
Cc1ccc(C)c(N(C(=O)Cc2cccs2)C(C(=O)NC2CCCC2)c2ccc(C)o2)c1 (centres undefined)	4	2	12	-3	3	13
CCOc1ccc2nc(NC(=O)C3=NN(c4ccccc4)C(=O)CC3)sc2c1	4	x	x	3	2	-6
COc1ccc(O[C@H]2C=C[C@@H](c3ccccc3)O[C@@H]2CO/N=C(\C)CCN2CCCCc3nc(C)c(C)cc32)cc1	22*	21*	-105	-8	0	-30
